Screening data deposited in PubChem by several laboratories.
This is a sample that favours compounds with a hit; in the whole collection about 3.7% have one here.
Myeloid diff MLP: induction of myeloid progenitor differentiation, primary screen, cell-based, flow cytometry, MLPCN library; ER-HoxA9 myeloid progenitors, lysozyme-GFP differentiation; actives 1% (n = 360,000); calls only at 10 µM;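 active means normalized GFP-positive differentiation at or above the plate's own cutoff, the solvent-only control mean plus 3 SD; inconclusive means no clear call, values can overlap the other calls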;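 further: cells exposed to compound for four days before flow analysis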
EBI2 block: EBI2 receptor antagonists, beta-arrestin recruitment, primary screen, cell-based, luminescence, 7a,25-OHC stimulation, uHTS | G-protein coupled receptor 183 (Homo sapiens), P32249 | 7a,25-OHC stimulated | inhibition, % at 5 µM | actives 0.81% (n = 360,000) | AID 651636, 2012; in the data active means inhibition above about 38%;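 further: enzyme fragment complementation signal reports receptor beta-arrestin coupling in cells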
Target sequence (P32249 whole entry, looked up, the tested form may be a part): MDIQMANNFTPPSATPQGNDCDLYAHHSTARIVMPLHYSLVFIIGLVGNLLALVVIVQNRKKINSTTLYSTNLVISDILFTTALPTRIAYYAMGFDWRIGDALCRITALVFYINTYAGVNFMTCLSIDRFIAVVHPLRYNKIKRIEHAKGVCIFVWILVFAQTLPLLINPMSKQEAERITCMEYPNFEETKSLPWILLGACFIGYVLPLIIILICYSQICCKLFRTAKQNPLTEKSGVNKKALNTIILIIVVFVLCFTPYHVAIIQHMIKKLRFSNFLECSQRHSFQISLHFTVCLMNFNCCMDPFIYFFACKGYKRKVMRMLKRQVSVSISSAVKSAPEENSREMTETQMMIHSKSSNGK
Granule exo inh: LAMP-1 surface exposure blockers, TALL-104 cells – cell-based, flow cytometry, MLPCN library, primary screen. TALL-104 LAMP-1 surface exposure; cells stimulated with thapsigargin and PMA. actives 0.66% (n = 360,000). AID 651702, 2012. inhibition, % at 10 µM;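 active means inhibition above about 55%, limit read from the data; inconclusive means no clear call, values can overlap the other calls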
MC4R antag cAMP: MC4R antagonists of cAMP signaling, primary screen, cell-based, TR-FRET, antagonist arm of biased-ligand search; Melanocortin receptor 4 (Homo sapiens), P32245; MC4R-expressing cells, MTII-stimulated cAMP, LANCE TR-FRET; inhibition, % at 6.5 µM; actives 0.48% (n = 360,000);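 active means inhibition above its plate's cutoff, the mean of tested wells on that plate plus 3 SD, cut at about 29% in these data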
Target sequence (P32245 whole entry, looked up): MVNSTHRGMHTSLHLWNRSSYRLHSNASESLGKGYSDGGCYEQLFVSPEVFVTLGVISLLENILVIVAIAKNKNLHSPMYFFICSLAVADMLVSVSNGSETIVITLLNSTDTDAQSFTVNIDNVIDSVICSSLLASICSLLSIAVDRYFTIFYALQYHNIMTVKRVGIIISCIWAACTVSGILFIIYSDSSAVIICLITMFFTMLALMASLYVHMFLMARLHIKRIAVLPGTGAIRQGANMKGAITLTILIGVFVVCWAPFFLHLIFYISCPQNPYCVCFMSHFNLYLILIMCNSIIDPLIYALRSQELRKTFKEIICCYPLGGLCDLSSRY
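Material – human MC4R-expressing U2OS cells · Repeats – no replicates · Detection – TR-FRET with Eu-cAMP and labeled anti-cAMP, 671 nm · Times – compound 30 min, challenge 1 h, detection 1 h · Compound – single nominal compound dose of 6.5 µM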
MC4R barr agon: MC4R agonists recruiting beta-arrestin, primary screen, cell-based, luminescence, agonist arm of biased-ligand search; U2OS MC4R beta-arrestin complementation; percent of melanotan II response, DMSO zero; AID 540308, 2011; activation, % at 8.9 µM; actives 0.98% (n = 360,000);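 active means activation above a per-plate cutoff, the mean activation of sample wells on that plate plus 3 SD, cut at about 8% in these data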
cAMP nonselect: nonselective cAMP signaling inhibitors, parental cells, counter-screen for MC4R biased antagonist project, cell-based, TR-FRET, U2OS, forskolin, triplicate | inhibition, % at 6.5 µM | AID 602193, 2012 | actives 26% (n = 1,600) | LANCE TR-FRET | shares compounds with MC4R antag cAMP;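 active means mean inhibition over triplicates above the low-control well mean plus 3 SD, set per campaign, cut at about 13% in these data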;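 further: signal is single emission at 671 nm which falls as cellular cAMP rises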
MC4R cAMP antag: MC4R cAMP antagonists, retest, confirmation, cell-based, TR-FRET; inhibition, % at 6.5 µM; actives 27% (n = 1,600); MC4R-expressing cells, MTII-stimulated cAMP; AID 602195, 2012; shares compounds with MC4R antag cAMP; in the data active means inhibition above about 29%
Of the large screens only hits and unclear results are named; the others gave an inactive call (follow-up assays come after a bar, where shown).

O=C(Cn1cc(C(F)(F)F)ccc1=O)NC(c1ccccc1)c1ccccc1	MC4R antag cAMP 36.1 | cAMP nonselect inactive | MC4R cAMP antag inactive
CN(C)c1ccc(NS(=O)(=O)c2ccc(Cl)cc2)cc1	none
O=C(NCCOc1ccccc1Cl)c1cc(F)c(F)cc1Cl	none
CC(c1ccco1)N(C(=O)c1ccccc1NS(=O)(=O)c1ccc(Cl)c([N+](=O)[O-])c1)c1ccccn1 (centres undefined)	MC4R antag cAMP 39 | cAMP nonselect inactive | MC4R cAMP antag inactive
CC(=O)Nc1ccccc1OCCOc1ccc(Br)cc1	MC4R antag cAMP 35.9 | cAMP nonselect inactive | MC4R cAMP antag inactive
COc1ccc(CN(C)Cc2cc(=O)oc3cc(C)c(C(C)C)cc23)cc1OC	none
COc1ccc(CN(C)S(=O)(=O)c2nnc(NC(=O)c3ccc(C)cc3)s2)cc1OC	MC4R antag cAMP 30 | cAMP nonselect inactive | MC4R cAMP antag inactive
COc1ccc(/C(O)=C2/C(=O)C(=O)N(CCCN3CCOCC3)C2c2ccc(Cl)cc2)cc1 (centres undefined)	none
C=CCNc1nc(C(=O)OCC(=O)NCc2cccc(Cl)c2)cs1	none
CSCCC(NC(=O)c1cccc(C)c1)C(=O)Nc1sccc1C(N)=O (centres undefined)	none
CC(=O)CSc1nc(-c2cccs2)c(C#N)c(=O)[nH]1	MC4R antag cAMP 46 | cAMP nonselect 36 | MC4R cAMP antag 60
CCOc1ccccc1NC(=O)COC(=O)CNS(=O)(=O)c1ccc(C)cc1	MC4R antag cAMP 31 | cAMP nonselect 17 | MC4R cAMP antag 35
Cc1nc(Cl)nc(N(C)c2ccccc2)c1[N+](=O)[O-]	MC4R antag cAMP 36 | cAMP nonselect 22 | MC4R cAMP antag inactive
Cc1ccc(C(=O)N/C(=C\c2ccco2)C(=O)NCCCN2CCOCC2)cc1C	none
Clc1cccc(Oc2ncccn2)c1	MC4R antag cAMP 31 | cAMP nonselect inactive | MC4R cAMP antag inactive
Cc1ccc(S(=O)(=O)n2cccc2/C=C/[N+](=O)[O-])cc1	Myeloid diff MLP inconclusive, MC4R antag cAMP 38.2 | cAMP nonselect inactive | MC4R cAMP antag inactive
Cc1ccnn1CCC(=O)N1CCCC(Nc2ccc(C(C)C)cc2)C1 (centres undefined)	none
N#C/C(=C/c1ccc(N2CCCCC2)o1)C(=O)Nc1ccc2ccccc2c1	Granule exo inh 62.7, MC4R antag cAMP 29.3 | cAMP nonselect inactive | MC4R cAMP antag inactive
O=C(NC1CC1)c1cccc(NC(=O)c2cc(S(=O)(=O)N3CCOCC3)ccc2Cl)c1	none
COC(=O)C(=C/C(C)=C/c1cccnc1)C(=O)OC	none
COc1ccc(CC(=O)NCC2CCCN(Cc3ccc(SC)cc3)C2)cc1 (centres undefined)	none
C=CCn1c(C)cc(C(=O)COc2ccc(N(C)S(=O)(=O)c3ccc(NC(C)=O)cc3)cc2)c1C	MC4R antag cAMP 40.3 | cAMP nonselect inactive | MC4R cAMP antag inactive
O=C(CCC1CCCN(C(=O)c2cc3ccccc3o2)C1)NCc1ccc(F)c(F)c1 (centres undefined)	none
CC(=O)c1nn(-c2ccccc2)cc1C(=O)c1ccc(Br)cc1	none
O=S(=O)(c1ccccc1)n1cc(-c2cccc3nccn23)c2ccccc21	none
CCOC(=O)/C=C/C(=O)Nc1ccc(Oc2ccccc2)cc1	MC4R antag cAMP 46 | cAMP nonselect 28 | MC4R cAMP antag 53
CCCCC[C@@H](/C=C/C1C(=O)C=C[C@H]1C/C=C\CCCC(=O)OC)OC(C)=O (some centres undefined)	none
CCOc1ccc(NC(=O)CSc2ccccc2N)cc1	MC4R antag cAMP 31.8 | cAMP nonselect inactive | MC4R cAMP antag inactive
O=C(COc1ccccc1Cl)NCCCNC(=O)c1ccncc1	none
Cc1ccc(S(=O)(=O)NCC(=O)OCC(=O)Nc2ncc(Cl)cc2Cl)cc1	none
CC(=O)N1CCN(Cc2nc3cc(Cl)ccc3c(=O)[nH]2)CC1	none
COc1ccc(CC(=O)N2CCCc3ccccc32)cc1OC	none
Cc1nn(CCOc2ccccc2)c(=O)n1-c1ccc(F)cc1	none
O=C(NC1=NCCS1)c1ccc(Cl)c(S(=O)(=O)N2CCCC2)c1	MC4R antag cAMP 32.0 | cAMP nonselect inactive | MC4R cAMP antag inactive
O=C(Nc1ccccc1)C1=C(c2ccccc2)S(=O)(=O)CCS1(=O)=O	Myeloid diff MLP inconclusive, MC4R antag cAMP 47 | cAMP nonselect 28 | MC4R cAMP antag 37
O=C(O)COc1ccc2nsnc2c1Cl	MC4R antag cAMP 69.9 | cAMP nonselect 45.6 | MC4R cAMP antag 81.5
Cc1ccc(/C=C/C(=O)OCC(=O)NCCN2C(=O)CSC2=O)o1	none
CCN(CC)C(=O)C(C)N(C#N)c1nc(Cl)nc(N(C)C)n1 (centres undefined)	MC4R antag cAMP 43 | cAMP nonselect inactive | MC4R cAMP antag inactive
O=C(NC1CCOc2ccccc21)C1CCCC1 (centres undefined)	none
Cc1ccccc1C(=O)N1CCc2c([nH]c3ccccc23)C1C(F)(F)F (centres undefined)	MC4R antag cAMP 36 | cAMP nonselect inactive | MC4R cAMP antag inactive
O=C(OC1CCOC1=O)c1cc(-c2cccs2)nc2ccccc12 (centres undefined)	MC4R antag cAMP 35.2 | cAMP nonselect 25.7 | MC4R cAMP antag 37.6
CCC(=O)Oc1ccc(-c2cnc3ccccc3n2)cc1	none
COc1ccc(C(=O)OCC(=O)NC(C)CCc2ccccc2)cc1OC (centres undefined)	MC4R antag cAMP 31.0 | cAMP nonselect inactive | MC4R cAMP antag inactive
CCC(C)NS(=O)(=O)c1ccc(S(=O)(=O)N(CCc2ccc(OC)c(OC)c2)Cc2cccs2)cc1 (centres undefined)	MC4R antag cAMP 32 | cAMP nonselect inactive | MC4R cAMP antag inactive
CC(C)C(=O)N1CCC2(CC1)Oc1ccc(Cl)cc1C(=O)C21CC(c2ccccc2)=NO1 (centres undefined)	MC4R antag cAMP 29 | cAMP nonselect inactive | MC4R cAMP antag inactive
CSCCC(Nc1ncnc2ccc(Br)cc12)C(=O)O (centres undefined)	MC4R antag cAMP 31 | cAMP nonselect inactive | MC4R cAMP antag inactive
CC(=O)Nc1ccc(NC(=O)c2c(C)nn(-c3ccccc3)c2Cl)cc1C	none
CCC(=O)Nc1ccc(S(=O)(=O)NC[C@H]2O[C@@H](n3cnc4c(=O)[nH]c(N)nc43)[C@H](O)[C@@H]2O)cc1	none (no result: MC4R antag cAMP, MC4R barr agon)
CC(C)NC(=O)N(C)C[C@H]1OCCCC[C@@H](C)Oc2ccc(N(C)C)cc2C(=O)N([C@H](C)CO)C[C@@H]1C	none (no result: MC4R antag cAMP, MC4R barr agon)
